Assay results published in ChEMBL document CHEMBL4513216, “Probing the Open Global Health Chemical Diversity Library for Multistage-Active Starting Points for Next-Generation Antimalarials” (ACS Infect Dis, 2020).

Test: Toxicity liver stage against HepG2, at 10uM
Type: cell-based
Design: test concentration 10 uM, cell line HepG2-A16-CD81EGFP
Conditions: human, HepG2-A16-CD81EGFP cells; read-out: INHIBITION
Method in brief: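 Uninfected HepG2-A16-CD81EGFP cells, 3 × 10^3 per well, 1536-well, plated on prespotted compound at 10 μM final, parasite-free screening media added to match infected plates; puromycin 10 μM positive, DMSO 0.5% negative; run in parallel with 48 h PbLuc assay at 37 °C, 5% CO2; viability by CellTiter-Glo luminescence, normalized to controls.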

CC(C)(C)CC(=O)Nc1ncn(CC(=O)NCc2ccccc2)n1
cytotoxicity at 10 µM: -3.38%

COc1ccc(NC(C)c2ccc(C#N)cc2)cc1N1CCCC1=O (stereo unspecified)
cytotoxicity at 10 µM: -7.43%

N#CC1(NC(=O)c2nccc3ccccc23)CCC1
cytotoxicity at 10 µM: 6.13%

CC(C)=CCN1CCN(Cc2cccc(C)n2)CC1CCO (stereo unspecified)
cytotoxicity at 10 µM: 1.99%

CC(C)c1nnc(NC(=O)NCc2ccnc(N(C)C)c2)s1
cytotoxicity at 10 µM: 7.29%

O=C(C1CCCC1)N1CCC(c2ccnc(Nc3cnccn3)n2)C1 (stereo unspecified)
cytotoxicity at 10 µM: -24.6%

Cc1nc(CN2C(=O)CCC23CCN(c2ncccn2)CC3)cs1
cytotoxicity at 10 µM: -7.71%

O=C(NCc1ccccc1CO)C1COc2ccccc21 (stereo unspecified)
cytotoxicity at 10 µM: 12.3%

CCc1cccc(N2CCC(NC(=O)C3CCCO3)CC2)c1 (stereo unspecified)
cytotoxicity at 10 µM: -14.3%

COc1ccc2[nH]c(=O)c(CN(C)C(C)c3ccccn3)cc2c1 (stereo unspecified)
cytotoxicity at 10 µM: 2.76%

COc1ccc(S(=O)(=O)NC(=O)c2cscn2)cc1C
cytotoxicity at 10 µM: 6.84%

Cc1csc(CN2CCn3c(COc4cccnc4)cnc3C2C)n1 (stereo unspecified)
cytotoxicity at 10 µM: -98.4%

Cn1ccnc1CNC1CCCOc2c1ccc1ccccc21 (stereo unspecified)
cytotoxicity at 10 µM: 13.3%

CS(=O)(=O)N1CCc2[nH]cnc2C12CCN(C1CCOCC1)CC2
cytotoxicity at 10 µM: -4.52%

Cc1nc(-c2ccccc2)n(CC(=O)NCC(C)C)n1
cytotoxicity at 10 µM: -2.97%

CC(C)CC(CNC(=O)NCc1cc[nH]n1)N1CCOCC1 (stereo unspecified)
cytotoxicity at 10 µM: -12.6%

CCNC(=O)c1ccc(N2CCCC(c3nccn3C(C)C)C2)nc1 (stereo unspecified)
cytotoxicity at 10 µM: -8.39%

CC(C)(C)n1cc(CNC2CCN(C(=O)c3ccncc3)CC2)cn1
cytotoxicity at 10 µM: -6.72%

CC(C)N1[C@H](Cn2cccn2)C[C@@H]2CN(Cc3ccoc3)CC[C@@H]21
cytotoxicity at 10 µM: -153%

Cc1cc(-c2cnn(CCNC(=O)C3CCCO3)c2C2CC2)on1 (stereo unspecified)
cytotoxicity at 10 µM: -4.07%

COCc1cnc2n1CCN(C(=O)C1=CCCC1)C2C (stereo unspecified)
cytotoxicity at 10 µM: 2.75%

CCN1CC2(CC1=O)CN(Cc1ccoc1)CCN(C(=O)C(C)C)C2 (stereo unspecified)
cytotoxicity at 10 µM: 9.14%

c1ccc(-n2nnnc2CNCC2CCCN2c2cccnn2)cc1 (stereo unspecified)
cytotoxicity at 10 µM: -4.14%

CC(C)(N)C(=O)N1CCC(c2nccnc2Oc2ccccc2F)CC1
cytotoxicity at 10 µM: -13.9%

Cn1cc(S(=O)(=O)Nc2ccc(Cl)cn2)cc1C(N)=O
cytotoxicity at 10 µM: -1.7%

Fc1ccc(CN2CCC3(CCCN(c4nncs4)C3)C2)cc1 (stereo unspecified)
cytotoxicity at 10 µM: -141%

CCn1c(C)nnc1CN(C)C1CCN(CC2CCC2)C1 (stereo unspecified)
cytotoxicity at 10 µM: -11.5%

Cc1ncnc2c1CCN(c1ccccn1)CC2
cytotoxicity at 10 µM: -157%

Cc1nnc(NC(=O)NCc2ccc(N3CCC(C)CC3)nc2)s1
cytotoxicity at 10 µM: -1.36%

CCOC(=O)NC(CNC(=O)c1cccc(C)n1)CC(C)C (stereo unspecified)
cytotoxicity at 10 µM: 6.17%

Cn1ccc(C(=O)N2CCC(Cc3cnc4[nH]ccc4c3)CC2)n1
cytotoxicity at 10 µM: 8.77%

COC(=O)C(NC(=O)C1CC1)c1cc(F)ccc1F (stereo unspecified)
cytotoxicity at 10 µM: -4.64%

CCc1cc(NCCNC(=O)c2cccnc2)n2nc(C)c(C)c2n1
cytotoxicity at 10 µM: -3.05%

CC(NCC1(N(C)C)CCOCC1)c1ccc(Cl)cc1 (stereo unspecified)
cytotoxicity at 10 µM: -3.19%

Cn1cccc1C(=O)N1Cc2c(CN3CCCCC3)nn(C)c2C1
cytotoxicity at 10 µM: 1.25%

CC(C)(C)n1ncc2c(=O)n(CC(=O)NCCc3ccccc3)cnc21
cytotoxicity at 10 µM: -11.3%

CC(=O)N1CCc2nc(C3CCN(C(=O)c4ccccc4)C3)ncc2C1 (stereo unspecified)
cytotoxicity at 10 µM: -4.76%

CCC(=O)Nc1nnc(CCOc2cccc(OC)c2)s1
cytotoxicity at 10 µM: 5.73%

CC(NC(=O)Cn1cccnc1=O)c1ccc(OC(F)(F)F)cc1 (stereo unspecified)
cytotoxicity at 10 µM: 1.66%

Cc1noc(C)c1CN1CC[C@H]2OCC[C@@H](C(=O)N3CCCO3)[C@H]2C1
cytotoxicity at 10 µM: 2%

c1cc(CN2CCc3c(nnn3CC3CC3)C2COCC2CC2)co1 (stereo unspecified)
cytotoxicity at 10 µM: 2.02%

O=C(c1ccc2c(c1)[nH]c(=O)n2C1CCCC1)N1CCCSCC1
cytotoxicity at 10 µM: -41.2%

Cc1nc(-c2cccc(C(=O)N(C)C)c2)cs1
cytotoxicity at 10 µM: 1.77%

Cc1cc(NC(=O)c2ccc(N3CCOCC3)c(C)c2)[nH]n1
cytotoxicity at 10 µM: -35.1%

CCCNC(c1ccc(F)cc1)c1cccnc1 (stereo unspecified)
cytotoxicity at 10 µM: 3.41%

CC(C)(C)OC(=O)N1CCN(c2cccnc2)CC1C(=O)O (stereo unspecified)
cytotoxicity at 10 µM: -13.7%

COC(=O)C(NC(=O)CCOC(C)C)c1cc(F)ccc1F (stereo unspecified)
cytotoxicity at 10 µM: -4.11%

CNC(=O)N1CCC2(CC1)c1ncc(-c3cccc(F)c3)n1CCN2C
cytotoxicity at 10 µM: 7.97%

CCCN1CCc2[nH]cnc2C12CCN(C(=O)Cn1ccnc1C)CC2
cytotoxicity at 10 µM: 13.7%

CCn1cc(CN2CCCN(C(=O)c3ccc(C#N)cc3)CC2)cn1
cytotoxicity at 10 µM: 1.8%

OCCOc1cc(F)ccc1NCc1cccc(F)c1F
cytotoxicity at 10 µM: -6.14%

N#Cc1cccc(OCCN2CCn3c(nnc3C3CC3)C2)c1
cytotoxicity at 10 µM: -7%

CN(C)C(=O)N1C[C@@H](C(=O)NCc2ccco2)C[C@H]2OCC[C@H]21
cytotoxicity at 10 µM: 2.57%

CSCCC(=O)N1CCCC(c2nccn2Cc2ccncc2)C1 (stereo unspecified)
cytotoxicity at 10 µM: 9.33%

CCCN1CC(NC(=O)Nc2nc(C)n(C(C)C)n2)CC1=O (stereo unspecified)
cytotoxicity at 10 µM: -3.04%

O=C(Nc1cc(C(F)(F)F)ccc1Cl)c1ccc(N2CCOCC2)nn1
cytotoxicity at 10 µM: -9.89%

CN(C)C(=O)COC[C@H]1CC[C@@H]2[C@@H](CCN2Cc2ccco2)O1
cytotoxicity at 10 µM: -160%

O=C(Nc1ccc2c(c1)OCO2)N1CCN(CCn2ccnc2)CC1
cytotoxicity at 10 µM: -14.2%

Cc1nn(C2CCS(=O)(=O)C2)c(O)c1CCc1ccccc1 (stereo unspecified)
cytotoxicity at 10 µM: -50.2%

Cc1ccnc(NCc2cccc(OCCN3CCOCC3)c2)n1
cytotoxicity at 10 µM: 2.5%

COCc1nc(C(=O)N(Cc2ccccc2)CC(C)C(=O)O)cs1 (stereo unspecified)
cytotoxicity at 10 µM: 4%

Cc1nnc(NCc2cccc(OCC3CCCO3)c2)c(C#N)c1C (stereo unspecified)
cytotoxicity at 10 µM: -33.8%

CN(CCc1cccs1)C(=O)Nc1cnn(CC2CCCO2)c1 (stereo unspecified)
cytotoxicity at 10 µM: -2.66%

CC(C)(CN1CCCC1)CN1CCC(Cn2cc(C3CC3)nn2)CC1
cytotoxicity at 10 µM: -12.2%

CCN1CC2(CCC1=O)CCN(Cc1cccc(C#N)c1)CC2
cytotoxicity at 10 µM: -1.1%

COCc1ncc(CN2CCC3(CCC(=O)N(CC(C)O)C3)CC2)cn1 (stereo unspecified)
cytotoxicity at 10 µM: -123%

Cn1c(=O)c2cc(C(=O)NCCOCC(F)(F)F)ccc2n(C)c1=O
cytotoxicity at 10 µM: -13.9%

CCSc1ccccc1C(=O)NCCn1nc(-n2cncn2)ccc1=O
cytotoxicity at 10 µM: -5.65%

CC[C@H]1N(CC2CCOCC2)CCC[C@]12CCC(=O)N2
cytotoxicity at 10 µM: 8.71%

O=c1[nH]nc2c(S(=O)(=O)N3CCCCCC3)cccn12
cytotoxicity at 10 µM: 2.1%

Cc1cc(C(=O)NCc2cnn(C)c2C)nc(N2CCCCCC2)n1
cytotoxicity at 10 µM: 2.01%

COc1ccc(NC(=O)N(C)Cc2ccsc2)cn1
cytotoxicity at 10 µM: -2.36%

CC(=O)c1cccc(OCC(=O)NS(=O)(=O)c2ccc(Br)s2)c1
cytotoxicity at 10 µM: -19.4%

CCC(CC)n1nc(C)cc1NC(=O)C1CCOC1 (stereo unspecified)
cytotoxicity at 10 µM: -5.15%

CN(Cc1ccccc1OC(F)(F)F)C(=O)C1CCCN(C(N)=O)C1 (stereo unspecified)
cytotoxicity at 10 µM: 7.59%

Cc1ccc2nc(NCCCN3CCCCCC3=O)n(C)c(=O)c2c1
cytotoxicity at 10 µM: 7.04%

CCN1CCOC(CNCc2ccccc2OCc2ccncc2)C1 (stereo unspecified)
cytotoxicity at 10 µM: -8.57%

CCC(=O)N1CCN(C(=O)Nc2cccc(F)c2)[C@H]2CS(=O)(=O)C[C@H]21
cytotoxicity at 10 µM: -46.8%

CCC(O)Cn1nc(CCSC)nc1-c1ccc2[nH]ccc2c1 (stereo unspecified)
cytotoxicity at 10 µM: 4.96%

Cc1nn(C)cc1CN1CCc2nc(-c3cccnc3)nc(O)c2C1
cytotoxicity at 10 µM: 22.5%

Cc1cnn(CC2CCCN2C(=O)CCc2ccsc2)c1 (stereo unspecified)
cytotoxicity at 10 µM: -1.64%

CSCc1nc(CCNC(=O)C(N)c2c(C)n[nH]c2C)cs1 (stereo unspecified)
cytotoxicity at 10 µM: -3.95%

CCn1nnc2c1C(COCC(=O)N(C)C)CN(Cc1ccoc1)C2 (stereo unspecified)
cytotoxicity at 10 µM: -2.98%

Cc1nn(C)c(C)c1C1CCCN1CC(=O)NCc1ccco1 (stereo unspecified)
cytotoxicity at 10 µM: -12.4%

O=C(c1ccnn1COc1ccc(Cl)cc1)N1CCCC1
cytotoxicity at 10 µM: -2.34%

Cc1cc2c(c(-c3cnccn3)c1)OC(CN)C2 (stereo unspecified)
cytotoxicity at 10 µM: -5.13%

NC(=O)C1(CNC(=O)CCc2ccc(Cl)s2)CCOCC1
cytotoxicity at 10 µM: 9.09%

NC(=O)C1=NC2=NS(=O)(=O)c3ccccc3N2N1Cc1ccccc1Cl
cytotoxicity at 10 µM: -10.9%

CC(CCc1ncnn1Cc1cccc(Cl)c1)N1CCCC1 (stereo unspecified)
cytotoxicity at 10 µM: -3.03%

COCc1nc(CN2CCN(c3ccc(OC)cc3)C(=O)C2C)no1 (stereo unspecified)
cytotoxicity at 10 µM: 3.35%

Cc1cc(S(C)(=O)=O)c(C)c(S(=O)(=O)NC2CCCC2)c1
cytotoxicity at 10 µM: 12.8%

Cc1ccc(C)c(C(O)CN(C)Cc2nnc3ccccn23)c1 (stereo unspecified)
cytotoxicity at 10 µM: -13.8%

O=C(C1CCC1)N1CCN(c2snc3ccccc23)CC1
cytotoxicity at 10 µM: 11.2%

Cn1nc(CN2CCCCC(N)C2)c2c(Cl)cccc21 (stereo unspecified)
cytotoxicity at 10 µM: -5.99%

Cc1cc(Nc2ccc(F)cn2)cc(C2CCN(Cc3ncc[nH]3)C2)n1 (stereo unspecified)
cytotoxicity at 10 µM: -8.26%

CSc1sc(NC(=O)Cc2c(C)nc(C)[nH]c2=O)nc1C
cytotoxicity at 10 µM: -1.29%

CC(C)c1n[nH]c(C2CN(C(=O)CCc3cscn3)CCO2)n1 (stereo unspecified)
cytotoxicity at 10 µM: -1.51%

CCc1cc2cc(OC)c(OC)cc2nc1SCCN1CCCCC1
cytotoxicity at 10 µM: -4.82%

O=C(O)c1cccnc1N1CCN(Cc2ccc(F)cc2)C(CCO)C1 (stereo unspecified)
cytotoxicity at 10 µM: 12.3%

CCc1noc(CN(C)C(=O)C2COc3ccccc3C2)n1 (stereo unspecified)
cytotoxicity at 10 µM: 1.3%

O=c1[nH]nc2c(N3CCC(NC4CCOCC4)CC3)nccn12
cytotoxicity at 10 µM: 7.19%

COCCC1(CO)CCCN(C(=O)c2cc(C#N)c(=O)[nH]c2C)C1 (stereo unspecified)
cytotoxicity at 10 µM: -37.7%

Cc1nc(S(=O)(=O)CCn2cccn2)n(CC2CCCO2)c1C (stereo unspecified)
cytotoxicity at 10 µM: -4.34%

O=C1CCC2(CCCN(C(=O)NCc3ccccc3)CC2)N1 (stereo unspecified)
cytotoxicity at 10 µM: 5.23%

Cc1cc(C2CCCN(C(=O)c3c(C)nn4cccnc34)C2)n[nH]1 (stereo unspecified)
cytotoxicity at 10 µM: -0.457%

CCn1cc2c(n1)C(COCC1CC1)CN(C(=O)c1ccco1)C2 (stereo unspecified)
cytotoxicity at 10 µM: 17.6%

N#Cc1ccnc(N2CCN(C(=O)NC3CCS(=O)(=O)C3)CC2)c1 (stereo unspecified)
cytotoxicity at 10 µM: -6.83%

CCC(=O)N1CCC2(CC1)CC(CC(N)=O)c1ccc(F)cc12 (stereo unspecified)
cytotoxicity at 10 µM: 11.8%

Cc1cccc(C(CNC(=O)NCc2cc[nH]n2)N2CCOCC2)c1 (stereo unspecified)
cytotoxicity at 10 µM: -9.19%

CCOCc1ncn2c1CN(S(=O)(=O)c1ccc(OC)cc1)CC2
cytotoxicity at 10 µM: 0.199%

CCCSCC(=O)N1CCC2(CC1)CC(c1ccccc1)CN(C)C2 (stereo unspecified)
cytotoxicity at 10 µM: -7.29%
